Measured values gathered from unrelated publications.
Matrix: plasma

SMILES	host	route	dose	notes	endpoint	result
CCOC(=O)[C@@]12C[C@@H]1[C@@H](n1ccc3c(NC)nc(C#Cc4ccc(Cl)s4)nc31)[C@H](O)[C@@H]2O	male Sprague-Dawley rat	oral	1 mg/kg		AUC(0-inf)	0.0382 µg·h/mL
CCc1cc(C(=O)NC)c2nccc(N3CCc4c(cc(Cn5ccnc5)cc4-c4cn(C)nc4C(F)(F)F)C3=O)c2c1	male Sprague-Dawley rat	intravenous	3 mg/kg		AUC(0-inf)	1.28 µg·h/mL
Cc1noc(-c2cc3cc(-c4nc(C(=O)NCc5ccncc5)[nH]c4C)ccc3[nH]2)n1	Sprague-Dawley rat	intravenous	1 mg/kg		AUC	3000 nM·h
N#Cc1[nH]nnc1-c1csc(-c2ccc(Cl)cc2)n1	male Sprague-Dawley rat	oral	10 mg/kg		AUC	18.3 µg·h/mL
COc1cc2c3c(n(CCCN4CCOCC4)c(=O)c2cc1OC)-c1cc2c(cc1C3=O)OCO2	female Fischer 344 rat	intravenous	24 mg/m²	single dose	AUC(0-inf)	0.806 µg·h/mL
N#Cc1[nH]nnc1-c1cccc(OCc2cc(C(F)(F)F)ccc2C(F)(F)F)c1	male Sprague-Dawley rat	oral	10 mg/kg		AUC	46.4 µg·h/mL
O=C1N(Cc2ccccc2Cl)c2ccccc2C12NN=C(c1ccccc1)S2 (stereo not drawn)	Sprague-Dawley rat	oral	40 mg/kg		AUC	2.82 µg·h/mL
N#Cc1ccc(Nc2nc(N)cc(Oc3c(F)cc(-c4ccc(C#N)cc4)cc3F)n2)cc1	Sprague-Dawley rat	oral	5 mg/kg		AUC	0.1 µg·h/mL
Oc1c(Br)cc(Cl)c2cccnc12	Sprague-Dawley rat	oral	20 mg/kg		AUC(0-inf)	4.5 µg·h/mL
CCNC(=O)c1nc(-c2ccc3[nH]c(-c4nc(C)no4)cc3c2)c(C)[nH]1	Sprague-Dawley rat	intravenous	1 mg/kg		AUC	2400 nM·h
CC[C@H](C)[C@H](NC(=O)[C@H](Cc1ccccc1)NC(=O)[C@H](CCC(=O)O)NC(=O)[C@H](CCCNC(=N)N)NC(=O)[C@H](C)NC(=O)[C@H](C)NC(=O)[C@H](CCC(N)=O)NC(=O)[C@H](CCC(=O)O)NC(=O)[C@H](CCC(=O)O)NC(=O)[C@H](CC(C)C)NC(=O)[C@H](Cc1ccc(O)cc1)NC(=O)[C@H](CO)NC(=O)[C@H](CO)NC(=O)[C@@H](NC(=O)[C@H](CC(=O)O)NC(=O)[C@H](CO)NC(=O)[C@@H](NC(=O)[C@H](Cc1ccccc1)NC(=O)[C@@H](NC(=O)CNC(=O)[C@H](CCC(=O)O)NC(=O)[C@H](C)NC(=O)CCc1c[nH]cn1)[C@@H](C)O)[C@@H](C)O)C(C)C)C(=O)N[C@@H](C)C(=O)N[C@@H](Cc1c[nH]c2ccccc12)C(=O)N[C@@H](CC(C)C)C(=O)N[C@H](C(=O)N[C@@H](CCCNC(=N)N)C(=O)NCC(=O)N[C@@H](CCCNC(=N)N)C(=O)N[C@@H](CCCCNC(=O)COCCOCCNC(=O)COCCOCCNC(=O)CC[C@H](NC(=O)CCCCCCCCCCCCCCCCC(=O)O)C(=O)O)C(=O)O)C(C)C	rat	subcutaneous	20 nmol/kg		AUC	1980 nM·h
C=CC(=O)N1CC2CC(n3nc(-c4ccc(C(=O)Nc5ccccn5)cc4)c4c(N)ncnc43)CC2C1 (stereo not drawn)	male Wistar rat	oral	300 mg/kg		AUC(0-t)	80.7 µg·h/mL
